Data as given in ChEMBL document CHEMBL3351590, “8-Methyltryptanthrin-induced differentiation of P19CL6 embryonal carcinoma cells into spontaneously beating cardiomyocyte-like cells” (2014).
Calls of active or inactive are those of the source. The calls are words filed in the database; no cut-off is given here.

Tests used:
[1] = tested on: P19CL6; assay: Induction of differentiation of C3H/He mouse P19CL6 cells assessed as beating aggregate formation at 0.1 to 1 uM on day 10 by phase contrast microscopic analysis; type: functional, cell-based
Outline: (§1)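 Cells are seeded at 2.0 × 10^4 per 35 mm dish in α-MEM with 10% FBS, penicillin and streptomycin, plus compound (final DMSO ≤0.1%), with medium changed every 48 h. Aggregates and beating aggregates are counted every 2 days by phase-contrast microscopy in five ×100 fields (total 8.8 mm2), up to day 18. Mean ± SEM, n = 7.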

[2] = tested on: P19CL6; assay: Induction of differentiation of C3H/He mouse P19CL6 cells assessed as aggregate formation at 0.1 to 1 uM on day 10 by phase contrast microscopic analysis; type: functional, cell-based; outline: as §1
[3] = tested on: P19CL6; assay: Induction of Cav1.2 gene expression in C3H/He mouse P19CL6 cells; type: functional, cell-based
Outline: (§2)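 P19CL6 cells are cultured in α-MEM with 10% FBS, with compound (final DMSO ≤0.1%) renewed every 48 h. Total RNA is taken on day 10 and/or 18 and reverse-transcribed with random primers. Real-time PCR: 95 °C 10 min, then 40 cycles of 95 °C 15 s and 60 °C 1 min. Expression is normalized to G3PDH and given as a ratio to day 0.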

[4] = Induction of differentiation of C3H/He mouse P19CL6 cells assessed as beating rate of cardiomyocyte-like cells at 1 uM on day 18 (reference value: 45.2 +/- 4.2 bpm); type: functional
[5] = tested on: P19CL6; assay: Induction of Cav1.2 gene expression in C3H/He mouse P19CL6 cells at 1 uM by RT-PCR analysis; type: functional, cell-based; conditions: TDE = time-dependent effect; outline: as §2
[6] = tested on: P19CL6; assay: Effect on HCN4 gene expression in C3H/He mouse P19CL6 cells at 1 uM by RT-PCR analysis; type: functional, cell-based; outline: as §2
[7] = Induction of alpha-MHC gene expression in C3H/He mouse P19CL6 cells at 1 uM measured on day 10 and 18 by RT-PCR analysis relative to control; type: functional
Outline: (§3)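 Cardiac gene qPCR (α-MHC, GATA4, BMP2) in P19CL6 cells kept in α-MEM/10% FBS with agent, medium renewed at 48 h intervals. RNA is harvested on days 10 and 18 and reverse-transcribed with random primers. PCR runs 40 cycles (95 °C 15 s, 60 °C 1 min). Values are normalized to G3PDH, expressed relative to day 0, as mean ± SEM, n = 4.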

[8] = tested on: P19CL6; assay: Induction of differentiation of C3H/He mouse P19CL6 cells assessed as beating aggregate formation at 0.1 to 1 uM using compound dissolved in 0.03% DMSO by phase contrast microscopic analysis; type: functional, cell-based; outline: as §1
[9] = tested on: P19CL6; assay: Induction of differentiation of C3H/He mouse P19CL6 cells assessed as aggregate formation on day 10 by phase contrast microscopic analysis; type: functional, cell-based; outline: as §1
[10] = Induction of differentiation of C3H/He mouse P19CL6 cells assessed as number of beating aggregates at 1 uM on day 18 by phase contrast microscopic analysis; type: functional; outline: as §1
[11] = Induction of GJA1 gene expression in C3H/He mouse P19CL6 cells at 1 uM on day 18 by RT-PCR analysis relative to control; type: functional; outline: as §2
[12] = Decrease in Cav3.1 gene expression in C3H/He mouse P19CL6 cells at 1 uM on day 10 by RT-PCR analysis relative to control; type: functional, cell-based; outline: as §2
[13] = tested on: P19CL6; assay: Effect on GJC1 gene expression in C3H/He mouse P19CL6 cells at 1 uM by RT-PCR analysis; type: functional, cell-based; outline: as §2
[14] = Induction of differentiation of C3H/He mouse P19CL6 cells assessed as number of aggregates at 1 uM on day 18 by phase contrast microscopic analysis (reference value: 38.2 +/- 8.4/mm2); type: functional; outline: as §1
[15] = Induction of GATA4 gene expression in C3H/He mouse P19CL6 cells at 1 uM measured on day 10 and 18 by RT-PCR analysis relative to control; type: functional; outline: as §3
[16] = tested on: P19CL6; assay: Effect on GJA4 gene expression in C3H/He mouse P19CL6 cells at 1 uM by RT-PCR analysis; type: functional, cell-based; outline: as §2
[17] = tested on: P19CL6; assay: Induction of differentiation of C3H/He mouse P19CL6 cells assessed as aggregate formation at 0.1 to 1 uM on day 18 by phase contrast microscopic analysis; type: functional, cell-based; outline: as §1
[18] = tested on: P19CL6; assay: Induction of differentiation of C3H/He mouse P19CL6 cells assessed as beating aggregate formation at 0.1 to 1 uM on day 18 by phase contrast microscopic analysis; type: functional, cell-based; outline: as §1
[19] = tested on: P19CL6; assay: Induction of Cav1.2 gene expression in C3H/He mouse P19CL6 cells on day 10 and 18 by RT-PCR analysis; type: functional, cell-based; outline: as §2
[20] = Induction of BMP2 gene expression in C3H/He mouse P19CL6 cells at 1 uM measured on day 10 and 18 by RT-PCR analysis relative to control; type: functional; outline: as §3
[21] = Induction of Cav1.2 gene expression in C3H/He mouse P19CL6 cells at 1 uM on day 18 by RT-PCR analysis relative to control; type: functional; outline: as §2
[22] = tested on: P19CL6; assay: Induction of GATA4 gene expression in C3H/He mouse P19CL6 cells at 1 uM by RT-PCR analysis; type: functional, cell-based; conditions: TDE = time-dependent effect; outline: as §3
[23] = Induction of GJA5 gene expression in C3H/He mouse P19CL6 cells at 1 uM on day 18 by RT-PCR analysis relative to control; type: functional; outline: as §2
[24] = tested on: P19CL6; assay: Induction of differentiation of C3H/He mouse P19CL6 cells assessed as beating aggregate formation on day 10 by phase contrast microscopic analysis; type: functional, cell-based; outline: as §1
[25] = tested on: P19CL6; assay: Effect on GJB1 gene expression in C3H/He mouse P19CL6 cells at 1 uM by RT-PCR analysis; type: functional, cell-based; outline: as §2
[26] = Increase in area of beating aggregates in C3H/He mouse P19CL6 cells on day 18 by phase contrast microscopic analysis (reference value: 0.5 +/- 0.3 /mm2); type: functional
[27] = Induction of GJA5 gene expression in C3H/He mouse P19CL6 cells at 1 uM on day 10 by RT-PCR analysis relative to control; type: functional; outline: as §2
[28] = tested on: P19CL6; assay: Induction of BMP2 gene expression in C3H/He mouse P19CL6 cells at 1 uM by RT-PCR analysis; type: functional, cell-based; conditions: TDE = time-dependent effect; outline: as §3
[29] = tested on: P19CL6; assay: Induction of Cav3.1 gene expression in C3H/He mouse P19CL6 cells at 1 uM on day 18 by RT-PCR analysis; type: functional, cell-based; outline: as §2
[30] = Induction of Cav1.2 gene expression in C3H/He mouse P19CL6 cells at 1 uM on day 10 by RT-PCR analysis relative to control; type: functional; outline: as §2
[31] = Decrease in Cav1.3 gene expression in C3H/He mouse P19CL6 cells at 1 uM on day 10 and day 18 by RT-PCR analysis; type: functional, cell-based; outline: as §2
[32] = tested on: P19CL6; assay: Effect on Cav3.2 gene expression in C3H/He mouse P19CL6 cells at 1 uM by RT-PCR analysis; type: functional, cell-based; outline: as §2
[33] = tested on: P19CL6; assay: Effect on HCN2 gene expression in C3H/He mouse P19CL6 cells at 1 uM by RT-PCR analysis; type: functional, cell-based; outline: as §2
[34] = tested on: P19CL6; assay: Induction of alpha-MHC gene expression in C3H/He mouse P19CL6 cells at 1 uM by RT-PCR analysis; type: functional, cell-based; conditions: TDE = time-dependent effect; outline: as §3
[35] = tested on: P19CL6; assay: Induction of alpha-MHC gene expression in C3H/He mouse P19CL6 cells at 1 uM measured on day 10 and 18 by RT-PCR analysis; type: functional, cell-based; outline: as §3
[36] = tested on: P19CL6; assay: Induction of GATA4 gene expression in C3H/He mouse P19CL6 cells at 1 uM measured on day 10 and 18 by RT-PCR analysis; type: functional, cell-based; outline: as §3
[37] = tested on: P19CL6; assay: Induction of BMP2 gene expression in C3H/He mouse P19CL6 cells at 1 uM measured on day 10 and 18 by RT-PCR analysis; type: functional, cell-based; outline: as §3

For `CCCc1ccc2c(c1)C(=O)c1nc3ccccc3c(=O)n1-2`, the Activity [1] was “inactive”, the Activity [2] was “inactive” and the Activity [3] was “inactive”.

For `Cc1ccc2c(c1)C(=O)c1nc3ccccc3c(=O)n1-2`, the Activity [4] was 52.1 bpm, the Activity [5] was “tde” and the Activity [6] was “inactive”. For the same molecule, the “fold change (FC)” value [7] was 1130.1, the Activity [8] was “Active” and the Activity [9] was “Dose-dependent effect”. For the same molecule, the Activity [10] was 33.7 /mm2, the “fold change (FC)” value [11] was 1.38 and the fold change (FC) [12] was 0.21. The Activity [13] was “inactive”, the Activity [14] was 47.3 /mm2 and the “fold change (FC)” value [15] was 30.3. For the same molecule, the Activity [16] was “inactive”, the Activity [17] was “Active” and the Activity [18] was “Active”. For the same molecule, the Activity [19] was “Dose-dependent effect”, the “fold change (FC)” value [20] was 84.4 and the “fold change (FC)” value [21] was 3.38. The Activity [22] was “tde”, the “fold change (FC)” value [23] was 7.06 and the Activity [24] was “Dose-dependent effect”. The Activity [25] was “inactive”, the Activity [26] was 2.7 mm2 and the “fold change (FC)” value [27] was 17.44. For the same molecule, the Activity [28] was “tde”, the Activity [29] was “Active” and the “fold change (FC)” value [30] was 1.9. The inhibition [31] was “Active”, the Activity [32] was “inactive” and the Activity [33] was “inactive”. The Activity [34] was “tde”.

In the case of `CCc1ccc2c(c1)C(=O)c1nc3ccccc3c(=O)n1-2`, the Activity [1] is reported as “inactive”, the Activity [2] is reported as “inactive” and the Activity [3] is reported as “inactive”.

In the case of `O=C1c2ccccc2-n2c1nc1ccccc1c2=O`, the Activity [1] is reported as “inactive”, the Activity [35] is reported as “inactive” and the Activity [2] is reported as “inactive”. The Activity [3] was “inactive”, the Activity [36] was “inactive” and the Activity [37] was “inactive”.
